Calls of active or inactive are those of the source. No cut-off for these calls is given here.
Legend:
[1] = Cytotoxicity against human NCI-H146 cells assessed as growth inhibition after 4 days by WST assay; format: functional, cell-based; details: NCI-H146, 96 h
[2] = target: Bcl-2-like protein 1 (Homo sapiens, UniProt Q07817); experiment: Binding affinity to BCL-XL (unknown origin) after 2 hrs by fluorescence polarization assay
Procedure, shortened: (§1)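 Competitive FP binding assay. Preformed protein/fluorescent probe complexes were used at 1.5/1 nM for Bcl-2, 10/2 nM for Bcl-xL and 20/2 nM for Mcl-1. These were mixed with serially diluted inhibitor and shaken gently for 2 h at room temperature before millipolarization was read. IC50 came from nonlinear regression, and Ki was calculated from IC50.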

[3] = target: Apoptosis regulator Bcl-2 (Homo sapiens, UniProt P10415); experiment: Binding affinity to BCL2 (unknown origin) after 2 hrs by fluorescence polarization assay; procedure, shortened: as §1
[4] = test system: NCI-H187; experiment: Cytotoxicity against human NCI-H187 cells assessed as growth inhibition after 4 days by WST assay; format: functional, cell-based; details: NCI-H187, 96 h
Procedure, shortened: (§2)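 Human small-cell lung cancer line from ATCC, kept in RPMI-1640 with 10% FBS. Cells were exposed to serial compound concentrations for 4 days. WST-8 dye was then added for a further 1–2 h and absorbance read at 450 nm. IC50 was derived from absorbance of treated versus untreated cells. At least three independent experiments per cell line; standard deviation reported.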

[5] = test system: NCI-H1417; experiment: Cytotoxicity against human NCI-H1417 cells assessed as growth inhibition after 4 days by WST assay; format: functional, cell-based; details: NCI-H1417, 96 h; procedure, shortened: as §2
[6] = test system: NCI-H1963; experiment: Cytotoxicity against human NCI-H1963 cells assessed as growth inhibition after 4 days by WST assay; format: functional, cell-based; details: NCI-H1963, 96 h; procedure, shortened: as §2
[7] = target: Induced myeloid leukemia cell differentiation protein Mcl-1 (Homo sapiens, UniProt Q07820); experiment: Binding affinity to MCL1 (unknown origin) after 2 hrs by fluorescence polarization assay; procedure, shortened: as §1
[8] = test system: NCI-H146; experiment: Induction of apoptosis in human NCI-H146 cells xenografted in SCID mouse assessed as increase in caspase-3 cleavage at 15 mg/kg, iv after 3 to 6 hrs by Western blotting analysis; format: functional, organism-based; parameters: dose 15 mg/kg
Procedure, shortened: (§3)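 SCID mice bearing subcutaneous H146 xenografts of about 100 mm³ got a single intravenous dose of 15 mg/kg or vehicle. Tumors were harvested at 3, 6 or 24 h. Western blot then measured total and cleaved PARP and caspase-3.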

[9] = test system: Mus musculus; experiment: Toxicity in SCID mouse 15 mg/kg, iv administered 5 days per week for 2 weeks; format: organism-based; parameters: dose 15 mg/kg, route intravenous; details: in vivo
Procedure, shortened: (§4)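 Tolerability run in non-tumor-bearing SCID mice. Compound given intravenously at 15 or 25 mg/kg, daily, 5 days a week for 2 weeks. Weight loss and other signs of toxicity were followed during and after treatment, and the maximum tolerated dose was set from weight loss.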

[10] = test system: Mus musculus; experiment: Toxicity in SCID mouse assessed as weight loss at 15 mg/kg, iv administered 5 days per week for 2 weeks relative to control; format: organism-based; parameters: dose 15 mg/kg, route intravenous; details: in vivo; procedure, shortened: as §4
[11] = test system: NCI-H146; experiment: Induction of apoptosis in human NCI-H146 cells xenografted in SCID mouse assessed as increase in PARP cleavage at 15 mg/kg, iv after 3 to 6 hrs by Western blotting analysis; format: functional, organism-based; parameters: dose 15 mg/kg; procedure, shortened: as §3
[12] = Toxicity in iv dosed SCID mouse assessed as weight loss administered 5 days per week for 2 weeks; format: organism-based; details: in vivo
Procedure, shortened: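 Maximum tolerated dose study in SCID mice. Compound was given intravenously at 15 or 25 mg/kg, daily, 5 days a week for 2 weeks. Body weight loss and other signs of toxicity were monitored during and after treatment.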

[13] = test system: NCI-H146; experiment: Antitumor activity against human NCI-H146 cells xenografted in SCID mouse assessed as tumor regression at 15 mg/kg, iv administered 5 days per week for 2 weeks; format: functional, organism-based; parameters: dose 15 mg/kg
Procedure, shortened: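 H146 cells (5×10^6, with Matrigel) implanted subcutaneously on the dorsal side of SCID mice, one tumor per mouse. Mice with tumors of 100–150 mm³ were randomized into groups of 8, mean volume 126 mm³. Vehicle or compound given intravenously at 15 mg/kg, daily, 5 days/week for 2 weeks. Tumor volume was followed over time.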

[14] = test system: Mus musculus; experiment: Toxicity in SCID mouse assessed as weight loss at 25 mg/kg, iv administered 5 days per week for 2 weeks relative to control; format: organism-based; parameters: dose 25 mg/kg, route intravenous; details: in vivo; procedure, shortened: as §4

Sequence of Apoptosis regulator Bcl-2 (P10415 whole entry): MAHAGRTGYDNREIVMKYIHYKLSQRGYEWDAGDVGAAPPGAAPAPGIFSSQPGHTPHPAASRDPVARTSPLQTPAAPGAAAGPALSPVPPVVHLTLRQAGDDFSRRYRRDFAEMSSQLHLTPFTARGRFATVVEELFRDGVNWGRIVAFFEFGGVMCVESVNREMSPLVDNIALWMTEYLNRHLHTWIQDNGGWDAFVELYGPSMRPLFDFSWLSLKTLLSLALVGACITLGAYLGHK
Sequence of Bcl-2-like protein 1 (Q07817 whole entry): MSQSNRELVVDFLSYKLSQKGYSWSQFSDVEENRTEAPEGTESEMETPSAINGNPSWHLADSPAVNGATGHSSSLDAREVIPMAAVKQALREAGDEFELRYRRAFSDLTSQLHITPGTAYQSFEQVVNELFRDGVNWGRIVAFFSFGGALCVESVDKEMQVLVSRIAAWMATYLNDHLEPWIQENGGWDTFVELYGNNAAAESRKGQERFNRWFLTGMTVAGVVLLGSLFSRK
Sequence of Induced myeloid leukemia cell differentiation protein Mcl-1 (Q07820 whole entry): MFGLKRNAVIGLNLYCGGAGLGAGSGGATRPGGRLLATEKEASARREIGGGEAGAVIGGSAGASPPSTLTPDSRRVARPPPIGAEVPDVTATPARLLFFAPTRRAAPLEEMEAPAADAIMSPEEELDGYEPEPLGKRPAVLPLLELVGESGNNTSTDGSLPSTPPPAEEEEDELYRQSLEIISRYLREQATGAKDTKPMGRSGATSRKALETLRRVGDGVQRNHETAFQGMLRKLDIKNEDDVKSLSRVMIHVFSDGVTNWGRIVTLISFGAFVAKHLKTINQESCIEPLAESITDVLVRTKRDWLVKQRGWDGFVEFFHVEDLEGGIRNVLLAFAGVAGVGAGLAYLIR

| Compound | IC50 [1] [nM] | IC50 [2] [nM] | IC50 [3] [nM] | further results |
| --- | --- | --- | --- | --- |
| CN(C)CC[C@H](CSc1ccccc1)Nc1ccc(S(=O)(=O)Nc2ccc(N3CCN(c4cccc(-c5c(C(=O)O)c(Cl)n(C)c5-c5ccc(Cl)cc5)c4)CC3)cc2)cc1[N+](=O)[O-] | 100 | 4.7 | 1.5 | – |
| Cc1c(C(=O)NS(C)(=O)=O)c(-c2cccc(N3CCN(c4ccc(NS(=O)(=O)c5ccc(N[C@H](CCN(C)C)CSc6ccccc6)c([N+](=O)[O-])c5)cc4)CC3)c2)c(-c2ccc(Cl)cc2)n1C | 38 | – | 0.9 | – |
| CN(C)CC[C@H](CSc1ccccc1)Nc1ccc(S(=O)(=O)Nc2ccc(N3CCN(c4cccc(-c5cn(C)nc5-c5ccc(Cl)cc5)c4)CC3)cc2)cc1[N+](=O)[O-] | > 10000 | 26 | 140 | – |
| CC1(C)CCC(c2ccc(Cl)cc2)=C(CN2CCN(c3ccc(C(=O)NS(=O)(=O)c4ccc(N[C@H](CCN5CCOCC5)CSc5ccccc5)c(S(=O)(=O)C(F)(F)F)c4)cc3)CC2)C1 [NAVITOCLAX] | – | – | – | IC50 [4]: 38.4 nM; IC50 [5]: 54.2 nM; IC50 [6]: 26.6 nM |
| CN(C)CC[C@H](CSc1ccccc1)Nc1ccc(S(=O)(=O)Nc2ccc(N3CCN(c4cccc(-c5cnoc5-c5ccc(Cl)cc5)c4)CC3)cc2)cc1[N+](=O)[O-] | > 10000 | 22 | 350 | – |
| Cc1oc(-c2ccc(Cl)cc2)c(-c2cccc(N3CCN(c4ccc(NS(=O)(=O)c5ccc(N[C@H](CCN(C)C)CSc6ccccc6)c([N+](=O)[O-])c5)cc4)CC3)c2)c1C(=O)O | 199 | 4.7 | 3.8 | – |
| Cc1c(C(=O)N2CC(C)(O)C2)c(-c2cccc(N3CCN(c4ccc(NS(=O)(=O)c5ccc(N[C@H](CCN(C)C)CSc6ccccc6)c([N+](=O)[O-])c5)cc4)CC3)c2)c(-c2ccc(Cl)cc2)n1C | 66 | 9.4 | 5.6 | – |
| CCn1c(C)c(C(=O)O)c(-c2cccc(N3CCN(c4ccc(NS(=O)(=O)c5ccc(N[C@H](CCN(C)C)CSc6ccccc6)c([N+](=O)[O-])c5)cc4)CC3)c2)c1-c1ccc(Cl)cc1 | – | – | 2 | – |
| Cc1c(C(=O)N[C@H]2C[C@@](C)(O)C2)c(-c2cccc(N3CCN(c4ccc(NS(=O)(=O)c5ccc(N[C@H](CCN(C)C)CSc6ccccc6)c([N+](=O)[O-])c5)cc4)CC3)c2)c(-c2ccc(Cl)cc2)n1C | 12 | 15 | 7.5 | – |
| CN(C)CC[C@H](CSc1ccccc1)Nc1ccc(S(=O)(=O)NC(=O)c2ccc(N3CCN(Cc4ccccc4-c4ccc(Cl)cc4)CC3)cc2)cc1[N+](=O)[O-] [ABT 737] | – | – | – | IC50 [4]: 138 nM; IC50 [5]: 173 nM; IC50 [6]: 54 nM |
| CN(C)CC[C@H](CSc1ccccc1)Nc1ccc(S(=O)(=O)Nc2ccc(N3CCN(c4cccc(-c5c(C(=O)O)nn(C)c5-c5ccc(Cl)cc5)c4)CC3)cc2)cc1[N+](=O)[O-] | > 1000 | 6.1 | 7.1 | – |
| Cc1cc(-c2cccc(N3CCN(c4ccc(NS(=O)(=O)c5ccc(N[C@H](CCN(C)C)CSc6ccccc6)c([N+](=O)[O-])c5)cc4)CC3)c2)c(-c2ccc(Cl)cc2)n1C | > 10000 | – | – | – |
| Cc1c(C(=O)O)c(-c2cccc(N3CCN(c4ccc(NS(=O)(=O)c5ccc(N[C@H](CCN(C)C)CSc6ccccc6)c([N+](=O)[O-])c5)cc4)CC3)c2)c(-c2ccc(Cl)cc2)n1C | – | – | 1.3 | – |
| CN(C)CC[C@H](CSc1ccccc1)Nc1ccc(S(=O)(=O)Nc2ccc(N3CCN(c4cccc(-c5c(-c6ccc(Cl)cc6)nn(C)c5C(=O)O)c4)CC3)cc2)cc1[N+](=O)[O-] | 541 | 5.9 | 3.7 | – |
| Cc1c(C#N)c(-c2cccc(N3CCN(c4ccc(NS(=O)(=O)c5ccc(N[C@H](CCN(C)C)CSc6ccccc6)c([N+](=O)[O-])c5)cc4)CC3)c2)c(-c2ccc(Cl)cc2)n1C | 491 | 4.5 | 17 | – |
| CCn1c(C)c(C(=O)NS(C)(=O)=O)c(-c2cccc(N3CCN(c4ccc(NS(=O)(=O)c5ccc(N[C@H](CCN(C)C)CSc6ccccc6)c([N+](=O)[O-])c5)cc4)CC3)c2)c1-c1ccc(Cl)cc1 | 4.8 | 7 | 1.8 | IC50 [7]: > 2000 nM; IC50 [4]: 7.9 nM; Activity [8]: Active; IC50 [5]: 11.1 nM; Activity [9]: Non-toxic; Activity [10]: < 5%; Activity [11]: Active; MTD at 2 weeks [12]: 15 mg/kg; Activity [13]: Active; IC50 [6]: 8.2 nM; Activity [14]: 10% |
| CN(C)CC[C@H](CSc1ccccc1)Nc1ccc(S(=O)(=O)Nc2ccc(N3CCN(c4cccc(-c5c(C(=O)O)c(C(F)(F)F)n(C)c5-c5ccc(Cl)cc5)c4)CC3)cc2)cc1[N+](=O)[O-] | 496 | 6 | 1.1 | – |
| CCCCn1c(C)c(C(=O)O)c(-c2cccc(N3CCN(c4ccc(NS(=O)(=O)c5ccc(N[C@H](CCN(C)C)CSc6ccccc6)c([N+](=O)[O-])c5)cc4)CC3)c2)c1-c1ccc(Cl)cc1 | 67 | 16 | 23 | – |
| CN(C)CC[C@H](CSc1ccccc1)Nc1ccc(S(=O)(=O)Nc2ccc(N3CCN(c4cccc(-c5cncn5-c5ccc(Cl)cc5)c4)CC3)cc2)cc1[N+](=O)[O-] | > 10000 | 18 | 46 | – |
| CCCn1c(C)c(C(=O)O)c(-c2cccc(N3CCN(c4ccc(NS(=O)(=O)c5ccc(N[C@H](CCN(C)C)CSc6ccccc6)c([N+](=O)[O-])c5)cc4)CC3)c2)c1-c1ccc(Cl)cc1 | 42 | 8.2 | 10 | – |
| CN(C)CC[C@H](CSc1ccccc1)Nc1ccc(S(=O)(=O)Nc2ccc(N3CCN(c4cccc(-c5c(C(=O)NS(C)(=O)=O)cnn5-c5ccc(Cl)cc5)c4)CC3)cc2)cc1[N+](=O)[O-] | > 1000 | 5 | 5.4 | – |
| Cc1c(Cl)c(-c2cccc(N3CCN(c4ccc(NS(=O)(=O)c5ccc(N[C@H](CCN(C)C)CSc6ccccc6)c([N+](=O)[O-])c5)cc4)CC3)c2)c(-c2ccc(Cl)cc2)n1C | > 1000 | 12 | 260 | – |
| CN(C)CC[C@H](CSc1ccccc1)Nc1ccc(S(=O)(=O)Nc2ccc(N3CCN(c4cccc(-c5cnn(C)c5-c5ccc(Cl)cc5)c4)CC3)cc2)cc1[N+](=O)[O-] | > 10000 | 15 | 210 | – |
| Cc1c(C(F)(F)F)c(-c2cccc(N3CCN(c4ccc(NS(=O)(=O)c5ccc(N[C@H](CCN(C)C)CSc6ccccc6)c([N+](=O)[O-])c5)cc4)CC3)c2)c(-c2ccc(Cl)cc2)n1C | > 1000 | 13 | 271 | – |
| CN(C)CC[C@H](CSc1ccccc1)Nc1ccc(S(=O)(=O)Nc2ccc(N3CCN(c4cccc(-c5c(C(=O)NS(C)(=O)=O)ncn5-c5ccc(Cl)cc5)c4)CC3)cc2)cc1[N+](=O)[O-] | > 1000 | 8.3 | 3.8 | – |
| Cc1c(C(N)=O)c(-c2cccc(N3CCN(c4ccc(NS(=O)(=O)c5ccc(N[C@H](CCN(C)C)CSc6ccccc6)c([N+](=O)[O-])c5)cc4)CC3)c2)c(-c2ccc(Cl)cc2)n1C | 245 | 14 | 19 | – |
| CN(C)CC[C@H](CSc1ccccc1)Nc1ccc(S(=O)(=O)Nc2ccc(N3CCN(c4cccc(-c5ccnn5-c5ccc(Cl)cc5)c4)CC3)cc2)cc1[N+](=O)[O-] | > 10000 | 32 | 110 | – |
